What all share (format): functional
Experiment [1] deals with Rattus norvegicus. Description: Antihyperlipidemic activity in Triton-induced dyslipidemic Wistar rat model assessed as reduction in phospholipid level at 100 mg/kg, po. Details: scale not given: the % may be the effect or the level left. Summed up: (§1)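 Male Wistar rats, 8−10 weeks, about 160 g, fed normal pellet diet. Triton X-100 given at 400 mg/kg ip; compound given orally in 1% gum acacia. Retro-orbital blood taken 18 h after Triton and serum separated at 1500g for 10 min. TG and cholesterol measured by kit. Mean % change versus dyslipidemic control, 5 animals.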

For experiment [2], the system named is Rattus norvegicus. Description: Antihyperlipidemic activity in Triton-induced dyslipidemic Wistar rat model assessed as reduction in cholesterol level at 100 mg/kg, po. Details: scale not given: the % may be the effect or the level left. Put shortly: as §1
For experiment [3], the system named is Rattus norvegicus. The experiment is described as follows: Antihyperlipidemic activity in Triton-induced dyslipidemic Wistar rat model assessed as reduction in triglyceride level at 100 mg/kg, po. Details: scale not given: the % may be the effect or the level left. Put shortly:
as §1

Experiment [4] deals with Rattus norvegicus. The experiment is described as follows: Antidiabetic activity in sucrose challenged streptozotocin-induced diabetic Sprague-Dawley rat model assessed as reduction in glucose levels at 100 mg/kg, po measured after 5 hrs.
Experiment [5] has as its system Rattus norvegicus. The experiment is described as follows: Antidiabetic activity in sucrose challenged streptozotocin-induced diabetic Sprague-Dawley rat model assessed as reduction in glucose levels at 100 mg/kg, po measured after 24 hrs.
The subject of experiment [6] is Rattus norvegicus. The experiment is described as follows: Antidiabetic activity in sucrose loaded Wistar rat model assessed as reduction in glucose levels at 100 mg/kg, po. Also on record: scale not given: the % may be the effect or the level left.

Active and inactive are the calls of the source. No cut-off for these calls is given here.

For the compound `CC(C)(C)NCC(O)COc1ccc2c(=O)cc(-c3cc(O)cc(O)c3)oc2c1` (stereo not drawn), the Activity is 4% in experiment [1], 17% in experiment [2] and 16% in experiment [3].

With `CC(C)(C)NCC(O)COc1ccc2oc(-c3ccc(O)c(O)c3)cc(=O)c2c1` (stereo not drawn), the figures for the Activity in experiment [1], in experiment [2] and in experiment [3] were 23%, 24% and 25%, respectively. The result in experiment [4] and in experiment [5] was inactive.

For the compound `Cc1ccccc1COc1cc(OCc2ccccc2C)cc(-c2cc(=O)c3ccc(OCC(O)CNC(C)C)cc3o2)c1` (stereo not drawn), the Activity in experiment [1] is recorded as 24.1%; in experiment [2] it was 13.5%; in experiment [3], 26.2%; in experiment [6], 4.65%.

Take `O=c1cc(-c2cc(OCc3ccccc3)cc(OCc3ccccc3)c2)oc2cc(OCC(O)CN3CCN(c4ccccc4)CC3)ccc12` (stereo not drawn): the Activity turned out to be 21% in experiment [1], 14.3% in experiment [4], 24% in experiment [2] and 17% in experiment [3].

Regarding `COc1cc(-c2cc(=O)c3ccc(OCC(O)CN4CCN(c5ccccc5)CC4)cc3o2)cc(OC)c1OC` (stereo not drawn), the Activity in experiment [1] is recorded as 8%; in experiment [4] it was 2.36%; in experiment [5], 0.24%; in experiment [2], 19%; in experiment [3], 23%.

For `COc1cc(-c2cc(=O)c3ccc(OCC(O)CNC(C)C)cc3o2)cc(OC)c1OC` (stereo not drawn), the Activity in experiment [1] was 16%; in experiment [2], 18%; in experiment [3], 19%; in experiment [6], 20.7%.

With `CC(C)NCC(O)COc1ccc2c(=O)cc(-c3ccc(O)c(O)c3)oc2c1` (stereo not drawn), the Activity in experiment [1] was 13%; in experiment [2] it was 15%; in experiment [3], 19%. In addition, the result in experiment [6] was inactive.

For the compound `CC(C)(C)NCC(O)COc1ccc2oc(-c3ccc(OCc4ccccc4)c(OCc4ccccc4)c3)cc(=O)c2c1` (stereo not drawn), the Activity in experiment [1] turned out to be 12%; in experiment [5], 0.36%; in experiment [2], 21%; in experiment [3], 17%; in experiment [6], 21.8%.

`COc1ccc(-c2cc(=O)c3ccc(OCC(O)CN4CCN(c5ccccc5)CC4)cc3o2)cc1OC` (stereo not drawn): the Activity in experiment [1] was 22%; in experiment [4], 4.35%; in experiment [5], 2.34%; in experiment [2], 23%; in experiment [3] it was 19%.

For `COc1cc(-c2cc(=O)c3ccc(OCC(O)CNC(C)(C)C)cc3o2)cc(OC)c1OC` (stereo not drawn), the Activity is on record as 26% in experiment [1], 24% in experiment [2] and 28% in experiment [3]. In experiment [6], the result was inactive.

As for `COc1ccc(-c2cc(=O)c3ccc(OCC(O)CNC(C)C)cc3o2)cc1OC` (stereo not drawn), the Activity in experiment [4] stood at 13.8%; in experiment [5] it was 6.83%; in experiment [6], 23.9%.

`COc1cc(OC)cc(-c2cc(=O)c3ccc(OCC(O)CNC(C)C)cc3o2)c1` (stereo not drawn): the Activity in experiment [1] is listed as 21%; in experiment [2] it was 17%; in experiment [3], 24%. Besides, the result in experiment [4] and in experiment [5] was inactive.

Regarding `CC(C)(C)NCC(O)COc1ccc2c(=O)cc(-c3ccc(O)c(O)c3)oc2c1` (stereo not drawn), the Activity in experiment [1] amounted to 23%; in experiment [2] it was 21%; in experiment [3], 25%. Also, in experiment [6], the outcome was inactive.

For the compound `Cc1ccc(COc2cc(OCc3ccc(C)cc3)cc(-c3cc(=O)c4ccc(OCC(O)CNC(C)(C)C)cc4o3)c2)cc1` (stereo not drawn), the Activity in experiment [1] is reported as 16.2%; in experiment [2], 11.2%; in experiment [3], 12.8%; in experiment [6] it was 13.6%.

Regarding `COc1cc(OC)cc(-c2cc(=O)c3ccc(OCC(O)CN4CCN(c5ccccc5)CC4)cc3o2)c1` (stereo not drawn), the Activity in experiment [1] worked out at 12.8%; in experiment [2], 14.3%; in experiment [3] it was 17.3%. Besides, the outcome in experiment [6] was inactive.
